Data from PubChem BioAssay.
Calls of active or inactive are those of the source.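 The calls were made as follows, unless noted: active = viability at or below 10% of carrier control in both of two separate runs; inconclusive = viability at or below 10% in only one of the two runs; inactive = the rest.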

Key:
[1] = reduced viability of SK-BR-3 breast cancer cells – cell-based, 24 h, human, pilot screen (AID 572); conditions: SK-BR-3 viability, CellTiter-Glo luminescence, at 10 µM, stronger effect = lower value;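 also: compound exposure lasted between 18 and 24 h rather than exactly 24 h; 100% = carrier-treated control wells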
[2] = HUVEC growth inhibition – cell-based, human, primary screen (AID 575;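 active = viability at or below 30% in both replicate assays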;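 also: 100% = median of untreated cell wells with 0.1% DMSO on each plate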); conditions: HUVEC proliferation, CellTiter-Glo luminescence, 72 h; at 10 µM; stronger effect = lower value
Procedure, shortened: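 Test system – primary HUVEC, no more than 12 passages · Dosing – one dose, 10 µM final, 0.1% DMSO · Times – 72 h treatment at 37 °C · Measured by – ATP-based CellTiter-Glo luminescent read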

[3] = H69AR cell proliferation blockers – human, duplicate replicates, primary screen (AID 580;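 active = viability at or under a set limit in both replicates, limit being median viability minus 3 SD, cut at about 48% in these data, passing the limit was not always enough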;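 also: 100% = mean luminescence of untreated wells and 0% = no signal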); conditions: H69AR lung tumor cells viability, ATP luminescence, 72 h; at 10 µM; stronger effect = lower value
[4] = MRP1 drug-resistance reversers in H69AR cells – cell-based, doxorubicin co-treatment, pilot screen (AID 601;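 active = viability loss from added drug above about 55%, and viability with drug at most 40%, in both replicates, limit read from the data, passing the limit was not always enough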); conditions: CellTiter-Glo, 72 h, at 10 µM; for differential viability (reversal): stronger effect = higher value
[5] = yeast transport mutant growth inhibition pilot in 384-well plates, post-Golgi transport modulator project (AID 636; in the data active = inhibition above about 31%); conditions: absorbance 615 nm, about 18 h, stronger effect = higher value
[6] = growth suppression of yeast trafficking mutant, preliminary HTS, modulators of trafficking downstream of Golgi apparatus project, 1536-format plate, OD 615 nm (AID 637; in the data active = inhibition above about 30%); conditions: yeast transport mutant growth, absorbance 615 nm, 18 h; stronger effect = higher value
[7] = H69AR cells + 2 uM doxorubicin, measured here: viability with 2 uM doxorubicin, stronger effect = lower value
[8] = H69AR cells, compound alone cytotoxicity

Row | SMILES | viability [1] | viability [2] | viability [3] | differential viability (reversal) ([4]; H69AR cells + 2 uM doxorubicin) | viability [4, 7] | viability [4, 8] | inhibition [5] | inhibition [6]
1 | CCOC(=O)CSC1=C(C#N)C(c2ccc3c(c2)OCO3)CC(=O)N1 (stereo unspecified) | 90% (inactive) | 73.1% (inactive) | 13.1% (active) | -52.4% (inactive) | 65.5% | 13.1% | -5.41% (inactive) | -2.36% (inactive)
2 | CCCCN1C(=O)C2C(C(=O)Nc3cccc(OC)c3)C3C=CC2(O3)C1C(=O)NC1CCCCC1C (stereo unspecified) | 101% (inactive) | 82.7% (inactive) | 82.1% (inactive) | 3.86% (inactive) | 78.2% | 82.1% | -2.86% (inactive) | -3.11% (inactive)
3 | COc1ccc(-c2ccc(-c3nnn(CC(C)=O)n3)cc2)cc1 | 118% (inactive) | 105% (inactive) | 76.9% (inactive) | 3.31% (inactive) | 73.6% | 76.9% | -4.16% (inactive) | -9.02% (inactive)
4 | Cc1noc(C)c1C(=O)N1CCN(C(=O)c2sc3cc(Cl)ccc3c2Cl)CC1 | 103% (inactive) | 106% (inactive) | 89% (inactive) | 8.48% (inactive) | 80.5% | 89% | -5.14% (inactive) | -1.64% (inactive)
5 | COc1ccc(C2=CC(=O)OC3(CCCCC3)O2)cc1 | 97% (inactive) | 93.2% (inactive) | 56.5% (inactive) | -28.8% (inactive) | 85.3% | 56.5% | -9.18% (inactive) | 7.42% (inactive)
6 | c1cnc(NCCNc2ncccn2)nc1 | 98% (inactive) | 112% (inactive) | 99.8% (inactive) | 10.7% (inactive) | 89% | 99.8% | -8.4% (inactive) | -3.82% (inactive)
7 | COc1ccc(COC(=O)c2n[nH]c3ccccc23)cc1F | 89% (inactive) | 85.2% (inactive) | 100% (inactive) | 8.74% (inactive) | 91.3% | 100% | -9.45% (inactive) | 3.82% (inactive)
8 | Cc1cc(NC(=O)C(C)(C)C)no1 | 82% (inactive) | 92.7% (inactive) | 99.2% (inactive) | 16% (inactive) | 83.3% | 99.2% | -1.2% (inactive) | -0.73% (inactive)
9 | COc1cccc2c(=O)cc(C)n(CC(=O)Nc3ccc(C)c(C)c3)c12 | 105% (inactive) | 84.5% (inactive) | 95.5% (inactive) | 13.4% (inactive) | 82.1% | 95.5% | -8.4% (inactive) | -2.91% (inactive)
10 | CCOc1ccccc1NC(=O)CN(C)S(=O)(=O)c1cccc2nsnc12 | 104% (inactive) | 91.1% (inactive) | 84% (inactive) | -1.12% (inactive) | 85.1% | 84% | -6.76% (inactive) | 0.73% (inactive)
11 | CCOCC(O)CS(=O)Cc1ccccc1 (stereo unspecified) | 111% (inactive) | 113% (inactive) | 98.5% (inactive) | 22.1% (inactive) | 76.4% | 98.5% | -6.67% (inactive) | -4.55% (inactive)
12 | CCOC(=O)c1cc2sc(C)cc2n1CC(=O)Nc1cccc(C)c1C | 90% (inactive) | 99.2% (inactive) | 91.2% (inactive) | -3.05% (inactive) | 94.2% | 91.2% | -5.81% (inactive) | -5.82% (inactive)
13 | Oc1c(I)cc(I)c2cccnc12 | 61% (inactive) | 71.3% (inactive) | 84.6% (inactive) | -6.25% (inactive) | 90.9% | 84.6% | -2.73% (inactive) | 1% (inactive)
14 | Cc1ccc2nc(/C(C#N)=N/O)[nH]c2c1 | 115% (inactive) | 84.9% (inactive) | 78.2% (inactive) | -2.1% (inactive) | 80.3% | 78.2% | -4.53% (inactive) | 0% (inactive)
15 | FC(F)Oc1cccc2cccnc12 | 89% (inactive) | 111% (inactive) | 94% (inactive) | 9.04% (inactive) | 84.9% | 94% | -3.33% (inactive) | -0.55% (inactive)
16 | O=C(CCCCn1c(=O)c2ccccc2n(Cc2ccc(Cl)cc2)c1=O)NCc1ccco1 | 100% (inactive) | 38.6% (inactive) | 29.6% (active) | -13.4% (inactive) | 43% | 29.6% | -1.17% (inactive) | -2.95% (inactive)
17 | COc1ccccc1-c1noc(-c2ccco2)n1 | 102% (inactive) | 91% (inactive) | 90.7% (inactive) | -2.78% (inactive) | 93.5% | 90.7% | 0% (inactive) | -3.55% (inactive)
18 | CC(C)[N+]1(C)[C@@H]2CC[C@H]1CC(OC(=O)C(CO)c1ccccc1)C2 (stereo partly specified) | 113% (inactive) | 96% (inactive) | 100% (inactive) | 9.31% (inactive) | 90.9% | 100% | -6.36% (inactive) | -2.83% (inactive)
19 | CC1=NN(c2ccccc2)C(=O)C1 | 96% (inactive) | 74.6% (inactive) | 94.5% (inactive) | -10.1% (inactive) | 105% | 94.5% | 1.95% (inactive) | 0.67% (inactive)

Row | SMILES | viability [1] | viability [2] | viability [3] | differential viability (reversal) ([4]; H69AR cells + 2 uM doxorubicin) | viability [4, 7] | viability [4, 8] | inhibition [5] | inhibition [6]
20 | O=C(C1CCCN(S(=O)(=O)c2cccc3nonc23)C1)N1CCC(Cc2ccccc2)CC1 (stereo unspecified) | 103% (inactive) | 34.9% (inactive) | 71.3% (inactive) | 16% (inactive) | 55.2% | 71.3% | -4.21% (inactive) | -7.17% (inactive)
21 | O=C(CN1C(=O)NC2(CCCCC2)C1=O)Nc1ccc(S(=O)(=O)N2CCOCC2)cc1 | 124% (inactive) | 98.3% (inactive) | 96.3% (inactive) | 13.6% (inactive) | 82.7% | 96.3% | -3.38% (inactive) | 3.77% (inactive)
22 | O=C1OC(c2ccc(O)cc2)(c2ccc(O)cc2)c2ccccc21 | 83% (inactive) | 48.8% (inactive) | 102% (inactive) | 4.57% (inactive) | 97.7% | 102% | -2.73% (inactive) | 8.67% (inactive)
23 | CCc1ccccc1NC(=O)CSC1=C(C#N)C(c2ccc(O)c(OC)c2)C2=C(CCCC2=O)N1 (stereo unspecified) | 112% (inactive) | 105% (inactive) | 47.9% (active) | -30.2% (inactive) | 78.1% | 47.9% | -8.08% (inactive) | 5.65% (inactive)
24 | CN(CC(=O)N1CCCc2c1c(=O)oc1ccc(O)cc21)Cc1ccccc1 | 95% (inactive) | 87.6% (inactive) | 90% (inactive) | -3.29% (inactive) | 93.3% | 90% | -7.3% (inactive) | 0.36% (inactive)
25 | C/C(=N\O)C(=O)C(CN1CCCCC1)CN1CCCCC1 | 116% (inactive) | 95.6% (inactive) | 8.43% (active) | 5.9% (inactive) | 2.52% | 8.43% | 1.95% (inactive) | -7% (inactive)
26 | CCOC(=O)c1oc2cc(OCC(N)=O)ccc2c(=O)c1-c1ccc(OC)c(OC)c1 | 65% (inactive) | 88.1% (inactive) | 99% (inactive) | -2.63% (inactive) | 102% | 99% | -7.67% (inactive) | -0.55% (inactive)
27 | Cc1nn(Cc2ccccc2)c2c1C(c1ccncc1)C(C#N)=C(N)O2 (stereo unspecified) | 96% (inactive) | 86% (inactive) | 85% (inactive) | -2.68% (inactive) | 87.7% | 85% | -4.8% (inactive) | -3.27% (inactive)
28 | Cc1cc(S(=O)(=O)N2CCN(c3ccccc3C)CC2)ccc1F | 89% (inactive) | 90.1% (inactive) | 79.5% (inactive) | -0.315% (inactive) | 79.8% | 79.5% | -0.78% (inactive) | 4.59% (inactive)
29 | O=C(O)COc1cccc(NC(=O)C2CCCO2)c1 (stereo unspecified) | 81% (inactive) | 102% (inactive) | 93.3% (inactive) | -10.7% (inactive) | 104% | 93.3% | 0.14% (inactive) | 10.9% (inactive)
30 | NNC(=O)c1ccncc1 | 108% (inactive) | 101% (inactive) | 104% (inactive) | 10.2% (inactive) | 93.7% | 104% | 1.04% (inactive) | 17.5% (inactive)
31 | CCOC(=O)c1ccc2[nH]c3c(c2c1)CCCCC3=O | 80% (inactive) | 105% (inactive) | 99.5% (inactive) | 8.96% (inactive) | 90.5% | 99.5% | -3.6% (inactive) | -0.73% (inactive)
32 | COCCn1nnnc1CN1CCC(Cc2ccccc2)CC1 | 134% (inactive) | 102% (inactive) | 95.3% (inactive) | 5.17% (inactive) | 90.1% | 95.3% | -3.84% (inactive) | 4.68% (inactive)
33 | COc1ccc(NC(=O)CSc2nc(C)cc(C(F)(F)F)n2)cc1 | 91% (inactive) | 103% (inactive) | 87.4% (inactive) | 3.33% (inactive) | 84.1% | 87.4% | -6.44% (inactive) | -4.91% (inactive)
34 | CCN(CC)CCN1C(=O)C(=O)/C(=C(/O)c2ccc(OC(C)C)cc2)C1c1ccncc1 (stereo unspecified) | 133% (inactive) | 112% (inactive) | 91.1% (inactive) | 6.59% (inactive) | 84.5% | 91.1% | -6.76% (inactive) | 3.09% (inactive)
35 | O=C(Nc1ccncc1)C1c2ccccc2Oc2ccccc21 | 121% (inactive) | 100% (inactive) | 92.3% (inactive) | -8.33% (inactive) | 101% | 92.3% | -2.3% (inactive) | 14.4% (inactive)
36 | COCC(=O)Nc1c(C(=O)Nc2ccccc2OC)oc2ccccc12 | 78% (inactive) | 59% (inactive) | 75.1% (inactive) | -7.66% (inactive) | 82.8% | 75.1% | -8.78% (inactive) | -2.79% (inactive)
37 | CNC[C@H](O)c1cccc(O)c1 | 131% (inactive) | 93.7% (inactive) | 92.5% (inactive) | 7.67% (inactive) | 84.8% | 92.5% | -1.56% (inactive) | 2.5% (inactive)
